Results from ChEMBL document CHEMBL3352262, “Synthesis and structure-activity relationships of pteridine dione and trione monocarboxylate transporter 1 inhibitors” (J Med Chem, 2014).
The source made the active and inactive calls. The rule behind the calls is not given here.

Columns and labels:
[1] = test system: Raji; test: Growth inhibition of human Raji cells after 96 hrs by MTT assay; assay type: functional, cell-based
Outline: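 Human Raji Burkitt lymphoma cells were seeded at 20000/well and cultured with compound or vehicle for 4 days (96 h) in 5% CO2. MTT reagent was added for 5 h, then 2-propanol/0.04 N HCl, and absorbance was read at 570 and 630 nm. EC50 came from curve fitting.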

[2] = test system: MCF7; test: Growth inhibition of human MCF7 cells overexpressing MCT4 up to 10 uM after 4 days by MTT assay; assay type: cell-based; details: mcf7, 96 h
Outline: (§1)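 MCF7 cells engineered to overexpress mouse MCT1 or human MCT4 were seeded at 2000/well and compound was added the next day. Cells were cultured 4 days in 5% CO2, then given MTT reagent for 5 h and solubilized with 2-propanol/0.04 N HCl. Absorbance was read at 570 and 630 nm, in triplicate. The highest concentration tested on MCF7_MCT4 cells was 10 μM.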

[3] = test system: MCF7; test: Growth inhibition of human MCF7 cells overexpressing MCT1 after 4 days by MTT assay; assay type: functional, cell-based; details: MCF7, 96 h; outline: as §1
[4] = test system: MCF7; test: Growth inhibition of human MCF7 cells overexpressing MCT4 after 4 days by MTT assay; assay type: cell-based; details: MCF7, 96 h; outline: as §1
[5] = target: T1, Monocarboxylate transporter 4 (Homo sapiens) (UniProt O15427); test: Inhibition of MCT4 (unknown origin) overexpressed in human MCF7 cells assessed as inhibition of transporter-mediated [14C]lactate transport after 10 mins by scintillation counting; assay type: cell-based
T1 sequence (whole entry): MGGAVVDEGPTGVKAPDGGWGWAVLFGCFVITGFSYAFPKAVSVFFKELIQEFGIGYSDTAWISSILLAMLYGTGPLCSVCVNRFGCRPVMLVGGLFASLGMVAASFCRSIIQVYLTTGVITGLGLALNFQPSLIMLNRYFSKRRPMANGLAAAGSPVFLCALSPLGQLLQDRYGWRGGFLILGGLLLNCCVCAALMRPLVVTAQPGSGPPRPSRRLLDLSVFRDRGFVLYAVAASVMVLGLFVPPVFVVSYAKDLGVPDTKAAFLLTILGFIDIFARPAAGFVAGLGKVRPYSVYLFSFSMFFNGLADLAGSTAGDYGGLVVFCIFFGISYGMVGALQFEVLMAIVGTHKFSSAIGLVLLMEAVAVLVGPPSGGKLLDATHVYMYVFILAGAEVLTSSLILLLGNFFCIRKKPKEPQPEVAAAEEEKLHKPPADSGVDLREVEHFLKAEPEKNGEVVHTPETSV

[6] = test system: MCF7; test: Growth inhibition of human MCF7 cells overexpressing MCT4 at 10 uM after 4 days by MTT assay; assay type: cell-based; details: mcf7, 96 h; outline: as §1

Row | Structure (SMILES) | EC50 [1] [nM] | other results
1 | CC(C)Cn1c(=O)n(C)c(=O)c2c1nc(Cc1cccc3ccccc13)c(=O)n2CCCCCO | 1420 | –
2 | CC(C)Cn1c(=O)n(C)c(=O)c2nc(C(=O)N(C)CCCO)c(Cc3cccc4ccccc34)nc21 | > 10000 | –
3 | CC(C)Cn1c(=O)n(C)c(=O)c2nc(S(=O)(=O)CCCO)c(Cc3cccc4ccccc34)nc21 | 3750 | –
4 | CC(C)Cn1c(=O)n(C)c(=O)c2nc(CCCCCO)c(Cc3cccc4ccccc34)nc21 | 58 | Activity [2]: Non-toxic
5 | COCCCCCc1nc2c(=O)n(C)c(=O)n(CC(C)C)c2nc1Cc1cccc2ccccc12 | 5780 | –
6 | CC(C)Cn1c(=O)n(C)c(=O)c2[nH]c(=O)c(Cc3cccc4ccccc34)nc21 | > 10000 | –
7 | CC(C)Cn1c(=O)n(C)c(=O)c2nc(SCCCO)c(Cc3cccc4ccccc34)nc21 | 151 | –
8 | Cc1n[nH]c(C)c1Cc1nc2c(nc1CCCCCO)c(=O)n(C)c(=O)n2CC(C)C | > 10000 | –
9 | CC(C)Cn1c(=O)n(C)c(=O)c2nc(-c3[nH]nnc3CCCO)c(Cc3cccc4ccccc34)nc21 | 6020 | –
10 | CC(C)Cn1c(=O)n(C)c(=O)c2nc([S+]([O-])CCCO)c(Cc3cccc4ccccc34)nc21 (stereo not drawn) | 1990 | –
11 | CC(C)Cn1c(=O)n(C)c(=O)c2nc(CCCCO)c(Cc3cccc4ccccc34)nc21 | 285 | –
12 | CC(C)Cn1c(=O)n(C)c(=O)c2nc(C(=O)NCCCO)c(Cc3cccc4ccccc34)nc21 | > 10000 | –
13 | CC(C)Cc1nn(C)c(=O)c2c(SCCCO)n(Cc3cccc4ccccc34)cc12 | 0.5 | EC50 [3]: 21 nM; EC50 [4]: > 10000 nM; inhibition [5]: inactive
14 | CC(C)Cn1c(=O)n(C)c(=O)c2nc(-c3nnn(C)c3CCCO)c(Cc3cccc4ccccc34)nc21 | > 10000 | –
15 | Cc1n[nH]c(C)c1Cc1sc2c(c1C(=O)N1C[C@H](O)CO1)c(=O)n(C)c(=O)n2CC(C)C | 18 | –
16 | CC(C)Cn1c(=O)n(C)c(=O)c2nc(SCCCCO)c(Cc3cccc4ccccc34)nc21 | 37 | Activity [2]: Non-toxic
17 | CC(C)Cn1c(=O)n(C)c(=O)c2c1nc(Cc1cccc3ccccc13)c(=O)n2CCCCCCO | > 10000 | –
18 | CC(C)Cn1c(=O)n(C)c(=O)c2nc(/C=C\CCCO)c(Cc3cccc4ccccc34)nc21 | 70 | Activity [6]: Toxic
19 | CC(C)Cn1c(=O)n(C)c(=O)c2nc(CCCCCCO)c(Cc3cccc4ccccc34)nc21 | 1690 | –
20 | CC(C)Cn1c(=O)n(C)c(=O)c2c1nc(Cc1cccc3ccccc13)c(=O)n2CCCCO | 150 | –
21 | CC(C)Cn1c(=O)n(C)c(=O)c2nc(-c3c(CCCO)nnn3C)c(Cc3cccc4ccccc34)nc21 | > 10000 | –
22 | CC(C)Cn1c(=O)n(C)c(=O)c2nc(SCCO)c(Cc3cccc4ccccc34)nc21 | 2850 | –
